The source made the active and inactive calls. The calls are words filed in the database; no cut-off is given here.

Tested on in the first assay: not listed separately
The assay can be described thus: Modulation of gamma-secretase expressed in CHO cells co-expressing wild type APP and PS1 assessed as inhibition of amyloid beta-42 production sandwich ELISA. It is filed as cell-based. A digest of the protocol:
(§1)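 CHO cells stably overexpressing wild-type APP and PS1 incubated with compounds; Aβ42, Aβ40 and, for selected compounds, Aβ38 in cell-culture supernatants quantified by sandwich ELISA; IC50 derived for Aβ42.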
(In general: In an ELISA, binding on a coated surface is turned into a signal by an enzyme label.)
For orientation: IC50 means the concentration needed to halve the response being measured. On to `O=C(O)CC1CCN(C(C#CCCCCO)c2ccc(C3(C(F)(F)F)N=N3)cc2)C(c2ccc(C(F)(F)F)cc2)C1` (racemic), for which the IC50 was found to be 2000 nM.

In the case of `CC(C)C#C[C@H](c1ccc(C(F)(F)F)cc1)N1CC[C@@H](CC(=O)O)C[C@H]1c1ccc(C(F)(F)F)cc1`, the concentration for half-maximal inhibition (IC50) amounted to 50 nM.

With `O=C(O)CC1CCN(C(C#CCCCCOC(=O)CCCC[C@@H]2SC[C@@H]3NC(=O)N[C@@H]32)c2ccc(C3(C(F)(F)F)N=N3)cc2)C(c2ccc(C(F)(F)F)cc2)C1` (mixture of isomers), the half-maximal inhibitory concentration (IC50) is 500 nM.

`CC(C)/C=C\[C@H](c1ccc(Cl)cc1)N1CC[C@@H](CC(=O)O)C[C@H]1c1ccc(C(F)(F)F)cc1`: the 50% inhibitory concentration (IC50) was determined as 30 nM.

As to `CC(C)C#C[C@@H](c1ccc(C(F)(F)F)cc1)N1CC[C@H](CC(=O)O)C[C@@H]1c1ccc(C(F)(F)F)cc1`, the half-inhibitory concentration (IC50) was 350 nM.

For the compound `CC(C)C#C[C@@H](c1ccc(Cl)cc1)N1CC[C@H](CC(=O)O)C[C@@H]1c1ccc(C(F)(F)F)cc1`, the concentration for half-maximal inhibition (IC50) was 300 nM.

For `CC(C)C#CC(c1ccc(C2(C(F)(F)F)N=N2)cc1)N1CCC(CC(=O)O)CC1c1ccc(C(F)(F)F)cc1` (racemic), the concentration for half-maximal inhibition (IC50) amounted to 190 nM.

As for `CC(C)/C=C\[C@@H](c1ccc(Cl)cc1)N1CC[C@H](CC(=O)O)C[C@@H]1c1ccc(C(F)(F)F)cc1`, the IC50 is 616 nM.

Take `O=C(O)CC1CCN(C(C#CCCCCNC(=O)CCCC[C@@H]2SC[C@@H]3NC(=O)N[C@@H]32)c2ccc(C3(C(F)(F)F)N=N3)cc2)C(c2ccc(C(F)(F)F)cc2)C1` (mixture of isomers): the half-inhibitory concentration (IC50) amounted to 2200 nM.

Consider `O=C(O)CC1CCN(C(C#CCCCCOC(=O)CCCC[C@@H]2SC[C@@H]3NC(=O)N[C@@H]32)c2ccc(C(F)(F)F)cc2)C(c2ccc(C(F)(F)F)cc2)C1` (mixture of isomers), for which the IC50 came out at 1000 nM.

As to `CC(C)C#C[C@H](c1ccc(Cl)cc1)N1CC[C@@H](CC(=O)O)C[C@H]1c1ccc(C(F)(F)F)cc1`, the IC50 was determined as 87 nM.

Take `COc1cc(C(C#CC(C)C)N2CCC(CC(=O)O)CC2c2ccc(C(F)(F)F)cc2)ccc1-n1cnc(C)c1` (racemic): the half-maximal inhibitory concentration (IC50) was found to be 1000 nM.

On to `CC(C)CC[C@H](c1ccc(Cl)cc1)N1CC[C@@H](CC(=O)O)C[C@H]1c1ccc(C(F)(F)F)cc1`, for which the half-inhibitory concentration (IC50) is 68 nM.

In another assay the target is Presenilin-1 (Homo sapiens) (UniProt P49768). Put plainly: Binding affinity to gamma-secretase catalytic subunit of PS1 expressed in N2a-APP cells at 0.2 uM followed by irradiated with UV light by Western blot analysis. It is filed as cell-based. Summed up: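 N2a-ANPP cells stably overexpressing APP and all four γ-secretase subunits treated live with 0.2 μM biotinylated photoprobe or DMSO vehicle, irradiated with 350 nm UV; membranes prepared, labeled proteins affinity-purified on streptavidin beads, resolved by SDS gel and Western blotted with antibodies to the four γ-secretase subunits or APP.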
(Immunoblotting shows a protein as a band on a membrane.)
`O=C(O)CC1CCN(C(C#CCCCCOC(=O)CCCC[C@@H]2SC[C@@H]3NC(=O)N[C@@H]32)c2ccc(C3(C(F)(F)F)N=N3)cc2)C(c2ccc(C(F)(F)F)cc2)C1` (mixture of isomers): the result was Active.

Consider `COC(=O)CC1CCN(C(C#CCCCCNC(=O)CCCC[C@@H]2SC[C@@H]3NC(=O)N[C@@H]32)c2ccc(C3(C(F)(F)F)N=N3)cc2)C(c2ccc(C(F)(F)F)cc2)C1` (mixture of isomers), for which the outcome was Active.

In another assay the test system is CHO. The assay can be described thus: Modulation of gamma-secretase expressed in CHO cells co-expressing wild type APP and PS1 assessed as increase of amyloid beta-38 production sandwich ELISA. Type of assay: cell-based. Summed up: as §1
In the case of `CC(C)C#C[C@H](c1ccc(Cl)cc1)N1CC[C@@H](CC(=O)O)C[C@H]1c1ccc(C(F)(F)F)cc1`, the result was Active.

The record behind these values is ChEMBL document CHEMBL2169857, “Synthesis of a potent photoreactive acidic γ-secretase modulator for target identification in cells” (Bioorg Med Chem, 2012).
